# Assay results published in ChEMBL document CHEMBL4038329, “Side-Chain Modified Ergosterol and Stigmasterol Derivatives as Liver X Receptor Agonists” (J Med Chem, 2017).
# Activity calls are given as the source filed them. No cut-off for these calls is given here.
# Assays:
# [1] = Agonist activity at LXR in human U937 cells assessed as upregulation of SREBP1c mRNA levels at 10 uM after 6 hrs by qPCR analysis; type: cell-based
# How it was run: (§1)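 U937 cells, 3x10⁶ in 10 ml RPMI with 10% FBS, differentiated with PMA 10 ng/ml for 72 h at 37 °C, then treated with ligand (10 μM) for 6 h. Total RNA was isolated with TRIZOL; 2 µg was reverse-transcribed for 1 h at 42 °C. Transcripts were measured by qPCR. Mean ± SD of three biological samples; ANOVA with Dunnett's test.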
# [2] = target: T1, Peroxisome proliferator-activated receptor gamma (Homo sapiens) (UniProt P37231); assay: Activation of GAL4 fused human PPARgamma expressed in HEK293 cells at 10 uM after 24 hrs by luciferase reporter gene assay
# T1 sequence (whole entry): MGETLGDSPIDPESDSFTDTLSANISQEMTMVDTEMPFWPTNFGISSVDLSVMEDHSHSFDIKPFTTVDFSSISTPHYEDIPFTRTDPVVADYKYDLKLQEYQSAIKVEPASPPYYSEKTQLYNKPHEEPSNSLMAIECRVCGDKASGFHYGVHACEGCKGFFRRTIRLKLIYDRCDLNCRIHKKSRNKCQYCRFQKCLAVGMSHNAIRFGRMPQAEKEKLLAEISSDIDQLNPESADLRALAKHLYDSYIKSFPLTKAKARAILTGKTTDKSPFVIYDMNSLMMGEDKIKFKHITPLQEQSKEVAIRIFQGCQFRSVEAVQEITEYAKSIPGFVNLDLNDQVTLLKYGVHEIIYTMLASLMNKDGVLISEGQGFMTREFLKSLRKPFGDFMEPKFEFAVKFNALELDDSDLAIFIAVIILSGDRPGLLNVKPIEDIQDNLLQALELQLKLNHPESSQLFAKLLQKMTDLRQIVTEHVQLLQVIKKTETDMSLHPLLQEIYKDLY
# [3] = Agonist activity at LXR in human HepG2 cells assessed as upregulation of FASN mRNA levels at 10 uM after 6 hrs by qPCR analysis; type: cell-based
# How it was run: (§2)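 HepG2 cells treated with ligand (10 μM). Total RNA was extracted with TRIZOL; 2 µg was reverse-transcribed (1 h, 42 °C). SREBP1c, FASN and SCD1 transcripts were measured by qPCR. Mean ± SD of three biological samples; ANOVA with Dunnett's test.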
# [4] = Agonist activity at LXR in human U937 cells assessed as upregulation of FASN mRNA levels at 10 uM after 6 hrs by qPCR analysis; type: cell-based; how it was run: as §1
# [5] = Agonist activity at LXR in human HepG2 cells assessed as upregulation of SCD1 mRNA levels at 10 uM after 6 hrs by qPCR analysis; type: cell-based; how it was run: as §2
# [6] = Agonist activity at LXR in human U937 cells assessed as upregulation of SCD1 mRNA levels at 10 uM after 6 hrs by qPCR analysis relative to control; type: cell-based; settings: human, 6 h, 10 µM; how it was run: as §1
# Homo sapiens [7] = organism: Homo sapiens; assay: Agonist activity at LXR in human U937 cells assessed as upregulation of ABCA1 mRNA levels at 10 uM after 6 hrs by qPCR analysis; type: cell-based; how it was run: as §1
# Homo sapiens [8] = organism: Homo sapiens; assay: Agonist activity at LXR in human U937 cells assessed as downregulation of LPS-induced TNFalpha mRNA expression at 10 uM after 6 hrs by qPCR analysis; type: cell-based
# How it was run: (§3)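 PMA-differentiated U937 cells (10 ng/ml PMA, 72 h) were given LPS 100 ng/ml together with compound (10 μM) for 6 h. CCL2 and TNFα mRNA were measured by qPCR after TRIZOL RNA extraction and reverse transcription. Three biological samples per group, mean ± SD.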
# Homo sapiens [9] = organism: Homo sapiens; assay: Agonist activity at LXR in human U937 cells assessed as downregulation of LPS-induced CCL2 mRNA expression at 10 uM after 6 hrs by qPCR analysis; type: cell-based; how it was run: as §3
# HEK293 = assay: Activation of GAL4 fused human RXR expressed in HEK293 cells at 10 uM after 24 hrs by luciferase reporter gene assay
# [10] = target: T2, Nuclear receptor subfamily 1 group I member 2 (Homo sapiens, UniProt O75469); assay: Activation of GAL4 fused human PXR expressed in HEK293 cells at 10 uM by luciferase reporter gene assay; settings: hek293, 10 µM
# T2 sequence (O75469 whole entry): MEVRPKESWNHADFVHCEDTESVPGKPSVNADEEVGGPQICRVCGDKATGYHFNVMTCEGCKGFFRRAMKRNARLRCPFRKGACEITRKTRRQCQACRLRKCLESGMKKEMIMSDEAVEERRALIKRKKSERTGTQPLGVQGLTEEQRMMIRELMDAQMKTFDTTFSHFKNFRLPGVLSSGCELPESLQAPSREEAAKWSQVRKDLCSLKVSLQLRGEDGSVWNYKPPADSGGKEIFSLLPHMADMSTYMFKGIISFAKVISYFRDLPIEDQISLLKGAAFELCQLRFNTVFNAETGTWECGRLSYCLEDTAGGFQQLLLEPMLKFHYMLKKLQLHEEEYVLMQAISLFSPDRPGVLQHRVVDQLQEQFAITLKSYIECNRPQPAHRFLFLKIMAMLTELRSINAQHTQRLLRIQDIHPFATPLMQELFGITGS
# [11] = target: T3, Oxysterols receptor LXR-alpha (Homo sapiens) (UniProt Q13133); assay: Activation of GAL4 fused human LXR alpha expressed in HEK293 cells after 24 hrs by luciferase reporter gene assay relative to 22R-HC; type: cell-based
# T3 sequence (whole entry): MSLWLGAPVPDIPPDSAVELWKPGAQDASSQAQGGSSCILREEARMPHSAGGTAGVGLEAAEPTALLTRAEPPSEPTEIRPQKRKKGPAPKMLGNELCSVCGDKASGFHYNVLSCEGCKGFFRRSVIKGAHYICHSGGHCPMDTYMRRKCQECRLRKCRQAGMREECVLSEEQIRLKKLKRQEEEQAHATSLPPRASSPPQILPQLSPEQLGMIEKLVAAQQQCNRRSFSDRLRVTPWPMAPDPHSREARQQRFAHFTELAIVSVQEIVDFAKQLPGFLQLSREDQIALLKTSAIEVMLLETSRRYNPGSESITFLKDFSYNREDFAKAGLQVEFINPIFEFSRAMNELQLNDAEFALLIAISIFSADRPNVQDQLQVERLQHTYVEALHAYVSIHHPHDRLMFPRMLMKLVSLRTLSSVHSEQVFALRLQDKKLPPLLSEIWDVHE
# How it was run: (§4)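 HEK293 cells carrying the Gal4-LXR-α or Gal4-LXR-β chimera plus the pMH100X4-TK-luc and Renilla reporters. Treatment started 6 h post-transfection and ran 24 h. Dual luciferase read-out. Efficacy is given as % of the response to 8 μM 22R-HC, ± SD, from three to five independent experiments.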
# [12] = target: T4, Oxysterols receptor LXR-beta (Homo sapiens, UniProt P55055); assay: Activation of GAL4 fused human LXR beta expressed in HEK293 cells after 24 hrs by luciferase reporter gene assay; type: cell-based
# T4 sequence (P55055 whole entry): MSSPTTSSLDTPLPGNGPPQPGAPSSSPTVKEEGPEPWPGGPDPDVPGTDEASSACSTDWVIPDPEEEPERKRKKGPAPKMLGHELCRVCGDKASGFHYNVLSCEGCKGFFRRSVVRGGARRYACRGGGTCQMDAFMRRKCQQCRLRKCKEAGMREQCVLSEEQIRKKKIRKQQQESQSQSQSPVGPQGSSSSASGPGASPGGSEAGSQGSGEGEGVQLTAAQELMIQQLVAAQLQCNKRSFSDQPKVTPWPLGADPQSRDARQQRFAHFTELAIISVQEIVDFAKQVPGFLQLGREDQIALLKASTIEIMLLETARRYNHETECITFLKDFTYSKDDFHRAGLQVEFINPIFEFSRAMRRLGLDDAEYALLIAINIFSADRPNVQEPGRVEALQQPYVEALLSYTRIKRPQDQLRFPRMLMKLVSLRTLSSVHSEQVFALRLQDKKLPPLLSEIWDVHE
# How it was run: (§5)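 HEK293 cells (4x10⁴/well), grown in DMEM with 10% FBS at 37 °C under 5% CO₂, transiently co-transfected with pMH100X4-TK-luc, Renilla and the Gal4-LXR-α or Gal4-LXR-β plasmid. Dosing began 6 h after transfection and lasted 24 h, at 32, 16, 8, 4, 2 and 1 μM. Dual luciferase read-out. EC50 came from dose-response curves, averaged over three to five independent experiments, ± SD.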
# [13] = Agonist activity at LXR in human HepG2 cells assessed as upregulation of SREBP1c mRNA levels at 10 uM after 6 hrs by qPCR analysis; type: cell-based; how it was run: as §2
# [14] = target: T5, Oxysterols receptor LXR-alpha (Homo sapiens, UniProt Q13133); assay: Activation of GAL4 fused human LXR alpha expressed in HEK293 cells after 24 hrs by luciferase reporter gene assay; type: cell-based; how it was run: as §5
# T5 sequence (Q13133 whole entry): T3 sequence (whole entry)
# [15] = target: T6, Bile acid receptor (Homo sapiens) (UniProt Q96RI1); assay: Activation of GAL4 fused human FXR expressed in HEK293 cells at 10 uM by luciferase reporter gene assay
# T6 sequence (whole entry): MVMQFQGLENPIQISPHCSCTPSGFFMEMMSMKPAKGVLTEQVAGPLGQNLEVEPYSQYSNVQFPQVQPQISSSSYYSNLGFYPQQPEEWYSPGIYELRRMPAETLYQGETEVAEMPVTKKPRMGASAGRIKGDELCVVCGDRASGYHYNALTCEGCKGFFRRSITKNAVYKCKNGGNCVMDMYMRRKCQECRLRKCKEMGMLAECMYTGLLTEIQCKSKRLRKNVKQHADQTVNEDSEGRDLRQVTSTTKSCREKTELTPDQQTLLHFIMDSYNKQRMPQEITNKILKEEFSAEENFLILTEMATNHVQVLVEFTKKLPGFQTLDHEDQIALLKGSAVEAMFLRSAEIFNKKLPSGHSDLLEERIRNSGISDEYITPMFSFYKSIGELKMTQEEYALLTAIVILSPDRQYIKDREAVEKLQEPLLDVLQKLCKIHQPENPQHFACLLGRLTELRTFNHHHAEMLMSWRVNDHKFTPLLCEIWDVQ
# [16] = target: T7, Oxysterols receptor LXR-beta (Homo sapiens) (UniProt P55055); assay: Activation of GAL4 fused human LXR beta expressed in HEK293 cells after 24 hrs by luciferase reporter gene assay relative to 22R-HC; type: cell-based; how it was run: as §4
# T7 sequence (whole entry): T4 sequence (P55055 whole entry)
Activity [15],SMILES,Activity [1],Activity [2],Activity [3],Activity [4],Activity [5],Activity [6],Activity (Homo sapiens [7]),Activity (Homo sapiens [8]),Activity (Homo sapiens [9]),Activity (HEK293),Activity [10],Efficacy [11] [%],EC50 [12],Activity [13],EC50 [14],Efficacy [16] [%]
,CC(C)[C@@H](C)[C@@H](O)C[C@@H](C)[C@H]1CC[C@H]2C3=CC=C4C[C@@H](O)CC[C@]4(C)[C@H]3CC[C@]12C,Not Active,inactive,Not Active,Not Active,Not Active,Not Active,Active,Active,Active,inactive,Active,159,Not Active,Not Active,,
,CC(C)[C@@H](C)C[C@@H](O)[C@@H](C)[C@H]1CC[C@H]2C3=CC=C4C[C@@H](O)CC[C@]4(C)[C@H]3CC[C@]12C,Not Active,,Not Active,Not Active,Not Active,Not Active,Active,,,,,,Not Active,Not Active,Not Active,
,CC(C)[C@@H](C)C[C@H](O)[C@@H](C)[C@H]1CC[C@H]2C3=CC=C4C[C@@H](O)CC[C@]4(C)[C@H]3CC[C@]12C,Not Active,inactive,Not Active,Not Active,Not Active,Not Active,Active,,Active,inactive,Active,,,Not Active,,
,CC[C@H](C[C@H](O)[C@@H](C)[C@H]1CC[C@H]2[C@@H]3CC=C4C[C@@H](O)CC[C@]4(C)[C@H]3CC[C@]12C)C(C)C,Not Active,,Not Active,Not Active,Not Active,Not Active,,,,,,,Not Active,Not Active,Not Active,
Active,CC[C@H](C[C@@H](O)[C@@H](C)[C@H]1CC[C@H]2[C@@H]3CC=C4C[C@@H](O)CC[C@]4(C)[C@H]3CC[C@]12C)C(C)C,Not Active,inactive,Not Active,Not Active,Not Active,Not Active,Active,,,inactive,,,,Not Active,,
,CC(C)[C@@H](C)[C@H]1O[C@@H]1[C@@H](C)[C@H]1CC[C@H]2C3=CC=C4C[C@@H](O)CC[C@]4(C)[C@H]3CC[C@]12C,Not Active,inactive,Not Active,Not Active,Not Active,Not Active,,,,inactive,Active,93.2,,Not Active,,30.4
,CC[C@@H](C(C)C)[C@@H](O)C[C@@H](C)[C@H]1CC[C@H]2[C@@H]3CC=C4C[C@@H](O)CC[C@]4(C)[C@H]3CC[C@]12C,Not Active,,Not Active,Not Active,Not Active,Not Active,Active,,,,,,Not Active,Not Active,Not Active,
